Columns and labels:
Histamine H1 receptor [1] = target: Histamine H1 receptor (Homo sapiens, UniProt P35367); assay: Antagonist activity against human histamine H1 receptor expressed in CHO cells by FLIPR assay; type: functional, cell-based
[2] = target: 5-hydroxytryptamine receptor 2A (Homo sapiens, UniProt P28223); assay: Antagonist activity at human 5HT2A receptor expressed in HEK cells assessed as inhibition of intracellular calcium accumulation by aequorin assay; type: functional, cell-based, HEK293
5-hydroxytryptamine receptor 2A (Homo sapiens, UniProt P28223), sequence (P28223 whole entry): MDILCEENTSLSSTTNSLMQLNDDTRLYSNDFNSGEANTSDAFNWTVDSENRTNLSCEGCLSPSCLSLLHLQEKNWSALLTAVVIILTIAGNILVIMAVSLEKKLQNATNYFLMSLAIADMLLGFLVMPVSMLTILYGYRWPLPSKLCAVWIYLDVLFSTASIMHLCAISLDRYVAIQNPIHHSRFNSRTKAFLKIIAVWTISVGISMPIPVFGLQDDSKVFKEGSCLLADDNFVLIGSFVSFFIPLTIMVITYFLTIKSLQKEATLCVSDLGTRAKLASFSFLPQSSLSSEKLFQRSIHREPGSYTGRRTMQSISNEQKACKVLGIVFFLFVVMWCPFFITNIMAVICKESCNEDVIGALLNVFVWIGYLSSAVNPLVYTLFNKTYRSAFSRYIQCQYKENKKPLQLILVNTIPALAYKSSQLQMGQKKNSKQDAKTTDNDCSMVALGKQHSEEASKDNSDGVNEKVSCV

[3] = target: 5-hydroxytryptamine receptor 2B (Homo sapiens, UniProt P41595); assay: Antagonist activity at human 5HT2B receptor expressed in human SH-SY5Y cells by FLIPR assay
5-hydroxytryptamine receptor 2B, sequence (P41595 whole entry): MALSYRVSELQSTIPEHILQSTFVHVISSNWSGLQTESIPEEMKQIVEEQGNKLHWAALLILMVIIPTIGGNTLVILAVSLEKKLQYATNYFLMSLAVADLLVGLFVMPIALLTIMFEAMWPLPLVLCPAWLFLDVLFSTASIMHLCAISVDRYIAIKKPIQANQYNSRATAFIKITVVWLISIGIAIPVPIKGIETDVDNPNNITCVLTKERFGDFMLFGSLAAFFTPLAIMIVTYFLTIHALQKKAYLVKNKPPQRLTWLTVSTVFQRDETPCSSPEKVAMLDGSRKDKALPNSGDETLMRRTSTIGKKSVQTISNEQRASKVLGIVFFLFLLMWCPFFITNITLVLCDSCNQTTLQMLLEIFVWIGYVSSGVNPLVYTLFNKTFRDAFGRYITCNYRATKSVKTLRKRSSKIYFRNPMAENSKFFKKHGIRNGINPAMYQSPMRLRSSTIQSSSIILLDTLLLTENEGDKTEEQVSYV

[4] = target: T1, 5-hydroxytryptamine receptor 2C (Homo sapiens, UniProt P28335); assay: Antagonist activity at human 5HT2C receptor expressed in human SH-SY5Y cells by FLIPR assay; type: functional, cell-based
T1 sequence (P28335 whole entry): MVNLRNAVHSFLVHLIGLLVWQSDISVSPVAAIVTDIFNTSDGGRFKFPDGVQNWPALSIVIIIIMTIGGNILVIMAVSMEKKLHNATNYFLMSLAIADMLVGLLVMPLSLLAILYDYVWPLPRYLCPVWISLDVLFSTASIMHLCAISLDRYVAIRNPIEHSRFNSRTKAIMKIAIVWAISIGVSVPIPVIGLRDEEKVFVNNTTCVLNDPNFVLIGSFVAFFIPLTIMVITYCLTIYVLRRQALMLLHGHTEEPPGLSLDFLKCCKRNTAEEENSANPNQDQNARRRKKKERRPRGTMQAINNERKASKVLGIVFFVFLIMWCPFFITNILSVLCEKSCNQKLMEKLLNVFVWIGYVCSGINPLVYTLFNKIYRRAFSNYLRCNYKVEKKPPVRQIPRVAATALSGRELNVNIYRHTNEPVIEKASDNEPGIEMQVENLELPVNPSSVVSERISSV

Histamine H1 receptor [5] = target: Histamine H1 receptor (Rattus norvegicus, UniProt P31390); assay: Displacement of [3H]pyrilamine from histamine H1 receptor in Sprague-Dawley rat cortical membrane by liquid scintillation counting
Histamine H1 receptor (Rattus norvegicus, UniProt P31390), sequence (P31390 whole entry): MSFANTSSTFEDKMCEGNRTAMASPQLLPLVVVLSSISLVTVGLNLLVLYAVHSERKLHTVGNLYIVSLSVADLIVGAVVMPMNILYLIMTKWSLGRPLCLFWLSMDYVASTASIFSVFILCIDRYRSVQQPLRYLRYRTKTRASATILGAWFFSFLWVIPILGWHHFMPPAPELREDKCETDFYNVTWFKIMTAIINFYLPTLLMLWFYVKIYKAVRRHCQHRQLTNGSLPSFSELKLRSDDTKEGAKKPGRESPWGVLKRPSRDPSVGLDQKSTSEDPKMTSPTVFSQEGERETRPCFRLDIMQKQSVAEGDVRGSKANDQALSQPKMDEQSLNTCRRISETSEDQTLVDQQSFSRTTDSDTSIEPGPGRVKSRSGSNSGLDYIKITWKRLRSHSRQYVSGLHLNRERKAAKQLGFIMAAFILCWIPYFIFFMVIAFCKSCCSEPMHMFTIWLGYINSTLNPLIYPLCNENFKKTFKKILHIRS
Method in brief: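 Cerebral cortex membranes from male Sprague-Dawley rats (200-250 g), 150 μg/well. Incubated with 0.6 nM [3H]pyrilamine in 50 mM HEPES, pH 7.4, for 2 h at room temperature. Filtered on PEI-soaked GF/B and counted by scintillation. Nonspecific binding with 10 μM cetirizine. Ki by Cheng-Prusoff; mean of two experiments in duplicate.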

[6] = target: 5-hydroxytryptamine receptor 2A (Rattus norvegicus, UniProt P14842); assay: Displacement of [3H]ketanserin from 5HT2A receptor in Sprague-Dawley rat cortical membrane by liquid scintillation counting
5-hydroxytryptamine receptor 2A (Rattus norvegicus, UniProt P14842), sequence (P14842 whole entry): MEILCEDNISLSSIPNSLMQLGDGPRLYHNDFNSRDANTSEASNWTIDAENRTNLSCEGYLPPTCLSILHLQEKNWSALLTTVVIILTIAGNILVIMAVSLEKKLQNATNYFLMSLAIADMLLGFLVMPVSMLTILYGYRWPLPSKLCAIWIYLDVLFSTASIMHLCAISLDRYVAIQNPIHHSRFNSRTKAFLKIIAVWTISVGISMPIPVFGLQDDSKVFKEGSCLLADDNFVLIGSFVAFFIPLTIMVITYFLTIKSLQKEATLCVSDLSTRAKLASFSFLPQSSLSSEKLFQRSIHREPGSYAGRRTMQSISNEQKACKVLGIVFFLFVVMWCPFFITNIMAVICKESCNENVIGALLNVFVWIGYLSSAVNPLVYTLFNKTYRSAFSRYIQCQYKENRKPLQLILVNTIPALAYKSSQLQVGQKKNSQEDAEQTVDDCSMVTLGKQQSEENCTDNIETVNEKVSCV
Method in brief: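 Cerebral cortex membranes from male Sprague-Dawley rats (200-250 g), 50 μg/well. Incubated with 1 nM [3H]ketanserin in 50 mM Tris-HCl, 10 mM MgCl2, pH 7.4, for 1 h at 37 °C with shaking. Filtered on PEI-soaked GF/B and counted by scintillation. Nonspecific binding with 10 μM mianserin. Ki by Cheng-Prusoff; mean of two experiments in duplicate.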

Cytochrome P450 1A2 = target: T2, Cytochrome P450 1A2 (Homo sapiens, UniProt P05177); assay: Inhibition of human CYP1A2 transfected in bactosome expression system by spectrofluorimetry; type: ADME
T2 sequence (P05177 whole entry): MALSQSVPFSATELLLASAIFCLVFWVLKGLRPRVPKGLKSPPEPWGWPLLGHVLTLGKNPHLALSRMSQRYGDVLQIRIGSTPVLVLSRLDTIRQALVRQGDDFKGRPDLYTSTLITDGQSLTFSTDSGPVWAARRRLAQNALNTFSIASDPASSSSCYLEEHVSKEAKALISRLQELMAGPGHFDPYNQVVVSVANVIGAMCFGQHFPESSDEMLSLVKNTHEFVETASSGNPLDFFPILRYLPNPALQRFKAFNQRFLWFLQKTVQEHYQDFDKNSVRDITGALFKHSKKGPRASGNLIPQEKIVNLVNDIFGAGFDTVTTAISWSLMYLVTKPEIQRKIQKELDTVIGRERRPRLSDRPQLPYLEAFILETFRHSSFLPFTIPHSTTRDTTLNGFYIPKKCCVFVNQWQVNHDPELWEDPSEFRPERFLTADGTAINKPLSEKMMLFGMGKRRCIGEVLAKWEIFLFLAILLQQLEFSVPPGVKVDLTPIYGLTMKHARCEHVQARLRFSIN
Method in brief: (§1)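 Recombinant human CYP Bactosomes (0.1 mg/mL) in 50 mM phosphate buffer, pH 7.4. Compound at 0.1-10 μM was preincubated with fluorogenic substrate for 10 min at 37 °C, and the reaction was started with an NADPH regenerating system. Metabolite fluorescence was followed for 10 min. Substrates: 1A2 ethoxyresorufin 0.5 μM; 2C9 FCA 50 μM; 2C19 BMC 10 μM; 2D6 MMC 10 μM; 3A4 DEF 1 μM or 7-BQ 25 μM. Run in triplicate.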

Cytochrome P450 2C9 = Cytochrome P450 2C9 (Homo sapiens, UniProt P11712); assay: Inhibition of human CYP2C9 transfected in bactosome expression system by spectrofluorimetry; type: ADME; method in brief: as §1
Cytochrome P450 2C9, sequence (P11712 whole entry): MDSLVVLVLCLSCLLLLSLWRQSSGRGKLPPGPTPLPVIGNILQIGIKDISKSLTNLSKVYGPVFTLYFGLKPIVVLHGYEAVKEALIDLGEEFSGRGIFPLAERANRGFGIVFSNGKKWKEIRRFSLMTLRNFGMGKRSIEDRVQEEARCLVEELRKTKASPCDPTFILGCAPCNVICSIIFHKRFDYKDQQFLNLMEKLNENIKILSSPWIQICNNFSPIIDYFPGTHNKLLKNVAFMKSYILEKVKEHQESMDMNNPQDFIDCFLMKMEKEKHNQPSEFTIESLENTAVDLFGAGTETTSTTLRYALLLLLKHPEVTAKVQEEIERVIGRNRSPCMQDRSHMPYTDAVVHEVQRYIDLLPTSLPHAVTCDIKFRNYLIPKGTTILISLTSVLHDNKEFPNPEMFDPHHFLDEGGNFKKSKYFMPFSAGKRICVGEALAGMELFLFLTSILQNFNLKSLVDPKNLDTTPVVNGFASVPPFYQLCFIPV

Cytochrome P450 2C19 = Cytochrome P450 2C19 (Homo sapiens, UniProt P33261); assay: Inhibition of human CYP2C19 transfected in bactosome expression system by spectrofluorimetry; type: ADME; method in brief: as §1
Cytochrome P450 2C19, sequence (P33261 whole entry): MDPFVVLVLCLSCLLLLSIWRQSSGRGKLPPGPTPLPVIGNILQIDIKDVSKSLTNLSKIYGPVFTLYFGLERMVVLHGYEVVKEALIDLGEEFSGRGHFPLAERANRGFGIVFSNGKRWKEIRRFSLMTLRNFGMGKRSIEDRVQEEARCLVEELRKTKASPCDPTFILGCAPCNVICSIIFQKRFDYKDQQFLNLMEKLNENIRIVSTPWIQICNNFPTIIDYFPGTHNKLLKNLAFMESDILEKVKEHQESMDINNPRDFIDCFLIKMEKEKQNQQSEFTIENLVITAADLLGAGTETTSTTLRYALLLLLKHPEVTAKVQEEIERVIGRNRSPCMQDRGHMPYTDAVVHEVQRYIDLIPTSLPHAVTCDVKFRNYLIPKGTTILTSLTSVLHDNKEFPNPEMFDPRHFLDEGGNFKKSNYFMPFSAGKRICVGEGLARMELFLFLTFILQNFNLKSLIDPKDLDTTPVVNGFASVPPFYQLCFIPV

Cytochrome P450 2D6 = Cytochrome P450 2D6 (Homo sapiens, UniProt P10635); assay: Inhibition of human CYP2D6 transfected in bactosome expression system by spectrofluorimetry; type: ADME; method in brief: as §1
Cytochrome P450 2D6, sequence (P10635 whole entry): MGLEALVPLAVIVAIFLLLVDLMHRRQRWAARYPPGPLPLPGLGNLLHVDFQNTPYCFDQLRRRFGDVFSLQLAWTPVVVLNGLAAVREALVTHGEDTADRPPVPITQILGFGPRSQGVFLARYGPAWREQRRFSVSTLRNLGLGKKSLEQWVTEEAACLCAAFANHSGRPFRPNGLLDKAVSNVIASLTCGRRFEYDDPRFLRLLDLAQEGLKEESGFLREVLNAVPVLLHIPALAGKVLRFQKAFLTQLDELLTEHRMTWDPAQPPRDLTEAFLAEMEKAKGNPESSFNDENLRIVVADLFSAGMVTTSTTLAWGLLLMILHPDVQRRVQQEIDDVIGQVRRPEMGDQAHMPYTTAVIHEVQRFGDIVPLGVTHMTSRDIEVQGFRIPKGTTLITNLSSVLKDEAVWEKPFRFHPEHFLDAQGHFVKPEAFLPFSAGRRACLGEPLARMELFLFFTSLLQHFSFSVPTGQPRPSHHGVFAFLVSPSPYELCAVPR

Cytochrome P450 3A4 = Cytochrome P450 3A4 (Homo sapiens, UniProt P08684); assay: Inhibition of human CYP3A4 transfected in bactosome expression system by spectrofluorimetry; type: ADME; method in brief: as §1
Cytochrome P450 3A4, sequence (P08684 whole entry): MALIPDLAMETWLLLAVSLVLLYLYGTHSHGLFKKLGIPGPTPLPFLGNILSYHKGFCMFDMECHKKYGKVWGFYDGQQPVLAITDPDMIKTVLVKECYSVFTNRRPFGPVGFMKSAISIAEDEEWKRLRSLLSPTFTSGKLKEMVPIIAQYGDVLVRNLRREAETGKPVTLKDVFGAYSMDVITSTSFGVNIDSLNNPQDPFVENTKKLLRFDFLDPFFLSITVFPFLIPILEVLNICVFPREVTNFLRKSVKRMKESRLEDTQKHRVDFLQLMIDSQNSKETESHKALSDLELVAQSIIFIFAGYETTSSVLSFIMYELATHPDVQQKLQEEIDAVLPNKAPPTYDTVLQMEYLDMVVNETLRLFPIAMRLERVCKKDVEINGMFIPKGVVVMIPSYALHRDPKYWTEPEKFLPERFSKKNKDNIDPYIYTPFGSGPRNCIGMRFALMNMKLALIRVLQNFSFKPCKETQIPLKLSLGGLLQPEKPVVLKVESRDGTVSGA

[7] = Fraction unbound in rat brain; type: ADME, tissue-based
[8] = Fraction unbound in rat blood; type: ADME, tissue-based
[9] = Blood clearance in Sprague-Dawley rat at 1 mg/kg, iv and 3 mg/kg, po; type: ADME, organism-based; details: whole blood
Method in brief: (§2)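 Male Sprague-Dawley rats, cassette dosing. Compounds were given as an iv bolus and as an oral suspension. Blood samples were taken at intervals up to 24 h, processed by protein precipitation and analysed by HPLC-MS/MS.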

[10] = Volume of distribution at steady state in Sprague-Dawley rat at 1 mg/kg, iv and 3 mg/kg, po; type: ADME, organism-based; details: in vivo, read-out: Vdss; method in brief: as §2
[11] = Half life in Sprague-Dawley rat at 1 mg/kg, iv and 3 mg/kg, po; type: ADME, organism-based; details: in vivo; method in brief: as §2
[12] = Oral bioavailability in Sprague-Dawley rat at 3 mg/kg; type: ADME, organism-based; details: in vivo; method in brief: as §2
[13] = Ratio of drug level in brain to blood in Sprague-Dawley rat at 1 mg/kg, iv and 3 mg/kg, po; type: ADME, organism-based; details: read-out: BBR
Method in brief: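 Male Sprague-Dawley rats, cassette dosing, iv bolus or oral suspension. Blood and brain levels were measured by protein precipitation and HPLC-MS/MS. Brain:blood ratio was taken from AUC0-8h after oral dosing, or at 1 h after iv dosing for one compound.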

[14] = target: Voltage-gated inwardly rectifying potassium channel KCNH2 (Homo sapiens, UniProt Q12809); assay: Displacement of [3H]dofetilide from human ERG by scintillation proximity assay

Histamine H1 receptor (Homo sapiens, UniProt P35367), sequence (P35367 whole entry): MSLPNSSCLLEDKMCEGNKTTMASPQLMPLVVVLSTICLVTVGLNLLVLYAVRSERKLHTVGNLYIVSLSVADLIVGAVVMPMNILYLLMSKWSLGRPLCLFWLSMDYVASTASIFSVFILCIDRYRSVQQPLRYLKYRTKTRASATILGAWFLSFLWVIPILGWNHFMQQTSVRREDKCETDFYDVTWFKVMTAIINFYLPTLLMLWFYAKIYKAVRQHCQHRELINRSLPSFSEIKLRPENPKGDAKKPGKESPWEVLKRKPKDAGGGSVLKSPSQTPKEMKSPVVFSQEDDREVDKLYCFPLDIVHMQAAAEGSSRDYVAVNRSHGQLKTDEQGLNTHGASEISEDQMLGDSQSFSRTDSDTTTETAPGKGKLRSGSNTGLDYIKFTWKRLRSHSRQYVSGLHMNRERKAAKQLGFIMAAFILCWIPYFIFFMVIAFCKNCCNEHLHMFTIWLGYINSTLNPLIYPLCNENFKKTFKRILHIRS

Ki (Histamine H1 receptor [1]) [nM] | Ki [2] [nM] | Ki [3] [nM] | Ki [4] [nM] | SMILES | other results
31.6 | 20 | 1000 | 20 | O=C(O)CC1CCN(C2CC[C@]3(Cc4ccccc4Cc4ccccc43)C2)C1 (some centres not stated) | –
39.8 | 631 | > 2000 | > 2000 | O=C(O)[C@H]1[C@@H]2CN(C3CCC4(Cc5ccccc5Cc5ccccc54)C3)C[C@@H]21 (some centres not stated) | –
316 | 50.1 | 39.8 | > 2000 | O=C(O)CC1CN(C2CCC3(Cc4ccccc4Cc4ccccc43)C2)C1 (configuration not stated) | –
200 | 50.1 | 251 | 251 | O=C(O)C=C1CN(C2CCC3(Cc4ccccc4Cc4ccccc43)C2)C1 (configuration not stated) | –
100 | 398 | > 2000 | > 2000 | O=C(O)C1=CCCN(C2CCC3(Cc4ccccc4Oc4ccccc43)C2)C1 (configuration not stated) | –
50.1 | 25.1 | > 2000 | 1000 | O=C(O)C1=CCN(C2CCC3(Cc4ccccc4Oc4ccccc43)C2)CC1 (configuration not stated) | Ki (Histamine H1 receptor [5]): 20 nM; Ki [6]: 105 nM; IC50 (Cytochrome P450 1A2): > 10000 nM; IC50 (Cytochrome P450 2C9): > 10000 nM; IC50 (Cytochrome P450 2C19): > 10000 nM; IC50 (Cytochrome P450 2D6): > 10000 nM; IC50 (Cytochrome P450 3A4): > 10000 nM; fraction unbound [7]: 0.027; fraction unbound [8]: 0.103; clearance [9]: 16 mL/min/kg; Vd [10]: 2.7 L/kg; half-life [11]: 3 h; bioavailability [12]: 37%; Kp [13]: 1.8
79.4 | 316 | 1580 | – | O=C(O)C1CCN(C2CCC3(Cc4ccccc4Oc4ccccc43)C2)CC1 (configuration not stated) | –
158 | 398 | > 2000 | > 2000 | O=C(O)C1(F)CCN(C2CCC3(Cc4ccccc4Oc4ccccc43)C2)CC1 (configuration not stated) | –
126 | 100 | > 2000 | – | O=C(O)[C@@H]1CCCN(C2CCC3(Cc4ccccc4Oc4ccccc43)C2)C1 (some centres not stated) | –
1000 | 398 | > 2000 | – | O=C(O)C1CCN(C2CCC3(C2)C(=O)c2cc(Cl)ccc2Oc2ccccc23)CC1 (configuration not stated) | –
200 | 126 | > 2000 | > 2000 | O=C(O)C1CCN(C2CCC3(C2)C(=O)c2cc(F)ccc2Sc2ccccc23)CC1 (configuration not stated) | –
200 | > 2000 | > 2000 | – | O=C(O)[C@@H]1CCCN(C2CCC3(C2)C(=O)c2cc(Cl)ccc2Oc2ccccc23)C1 (some centres not stated) | –
20 | 63.1 | 1260 | 31.6 | O=C(O)[C@@H]1CCCN(C2CC[C@]3(Cc4ccccc4Cc4ccccc43)C2)C1 (some centres not stated) | –
25.1 | 631 | 1000 | > 2510 | O=C(O)CC1CCN(C2CCC3(Cc4ccccc4Cc4ccccc43)C2)CC1 (configuration not stated) | –
50.1 | 100 | 251 | 126 | O=C(O)C1(O)CCN(C2CCC3(Cc4ccccc4Cc4ccccc43)C2)CC1 (configuration not stated) | –
50.1 | 39.8 | 3.16 | 15.8 | CC1(C(=O)O)CCN(C2CCC3(Cc4ccccc4Cc4ccccc43)C2)CC1 (configuration not stated) | –
39.8 | 79.4 | > 2000 | 200 | O=C(O)C1=CCN(C2CCC3(Cc4ccccc4Cc4ccccc43)C2)CC1 (configuration not stated) | –
39.8 | > 759 | > 2000 | 316 | O=C(O)C1=CCCN(C2CCC3(Cc4cc(F)ccc4Cc4ccccc43)C2)C1 (configuration not stated) | –
794 | 79.4 | > 2000 | 1580 | O=C(O)C1(F)CCCN(C2CC[C@]3(Cc4ccccc4Cc4ccccc43)C2)C1 (some centres not stated) | –
63.1 | 100 | > 2000 | 316 | O=C(O)C1CN(C2CC[C@]3(Cc4ccccc4Cc4ccccc43)C2)CCO1 (some centres not stated) | –
100 | 316 | 1260 | 200 | O=C(O)C1CN(C2CC[C@]3(Cc4ccccc4Cc4ccccc43)C2)CCN1 (some centres not stated) | –
10 | 158 | > 2000 | 100 | O=C(O)CCNC1CC[C@]2(Cc3ccccc3Cc3ccccc32)C1 (some centres not stated) | IC50 [14]: 63100 nM
25.1 | 2000 | > 2000 | > 2000 | O=C(O)CCNC1CC[C@@]2(Cc3ccccc3Cc3ccccc32)C1 (some centres not stated) | IC50 [14]: > 63100 nM
15.8 | 20 | 100 | 15.8 | O=C(O)C1CCN(C2CC[C@]3(Cc4ccccc4Cc4ccccc43)C2)C1 (some centres not stated) | –
12.6 | 12.6 | 10 | 20 | CC1(C(=O)O)CCN(C2CC[C@]3(Cc4ccccc4Cc4ccccc43)C2)C1 (some centres not stated) | –
– | – | 31.6 | 200 | CN1CCC(=C2c3ccccc3CC(=O)c3sccc32)CC1 [KETOTIFEN] | –

SMILES | Ki (Histamine H1 receptor [1]) [nM] | Ki [2] [nM] | Ki [3] [nM] | Ki [4] [nM] | other results
O=C(O)C1=CCCN(C2CCC3(C2)C(=O)c2ccccc2Cc2ccccc23)C1 (configuration not stated) | 79.4 | > 2000 | – | > 2000 | –
O=C(O)C1=CCCN(C2CC[C@@]3(Cc4ccccc4Cc4ccccc43)C2)C1 (some centres not stated) | 158 | 3980 | > 2000 | > 2000 | –
O=C(O)C1=CCCN(C2CC[C@]3(Cc4ccccc4Cc4ccccc43)C2)C1 (single isomer, unassigned; stereoisomer 1) | 25.1 | 126 | – | 158 | Ki (Histamine H1 receptor [5]): 8.71 nM; Ki [6]: 117 nM; IC50 (Cytochrome P450 1A2): > 10000 nM; IC50 (Cytochrome P450 2C9): > 10000 nM; IC50 (Cytochrome P450 2C19): > 10000 nM; IC50 (Cytochrome P450 2D6): > 10000 nM; IC50 (Cytochrome P450 3A4): > 10000 nM; fraction unbound [7]: 0.03; fraction unbound [8]: 0.024; clearance [9]: 2 mL/min/kg; Vd [10]: 0.4 L/kg; half-life [11]: 2.4 h; bioavailability [12]: 80%; Kp [13]: 0.1
O=C(O)C1=CCCN(C2CC[C@]3(Cc4ccccc4Cc4ccccc43)C2)C1 (stereo in doubt; 48) | 20 | > 2000 | > 2000 | > 2000 | –

— ChEMBL document CHEMBL1275351, “Novel spirotetracyclic zwitterionic dual H(1)/5-HT(2A) receptor antagonists for the treatment of sleep disorders” (J Med Chem, 2010)
